From ChEMBL document CHEMBL3272147, “Nonapeptide ethylamide inhibitors of the luteinizing hormone-releasing hormone (LH-RH) having a D-alanyl residue in position 6 and variations at positions 2 and 3” (1977) come the findings set out here.

Assay [1] addresses T1, Gonadotropin-releasing hormone receptor (Rattus norvegicus) (UniProt P30969).
T1 sequence (whole entry): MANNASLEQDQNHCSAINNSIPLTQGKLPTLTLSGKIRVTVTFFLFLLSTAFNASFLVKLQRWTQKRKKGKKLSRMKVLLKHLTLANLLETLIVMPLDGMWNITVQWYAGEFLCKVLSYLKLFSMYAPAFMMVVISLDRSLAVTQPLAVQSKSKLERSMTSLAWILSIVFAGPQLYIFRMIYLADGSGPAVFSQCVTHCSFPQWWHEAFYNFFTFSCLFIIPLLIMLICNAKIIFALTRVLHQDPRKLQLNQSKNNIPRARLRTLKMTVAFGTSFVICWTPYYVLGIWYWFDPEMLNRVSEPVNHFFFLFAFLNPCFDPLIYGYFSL
Nature of the assay: Antagonist activity at LH-RH receptor in Sprague-Dawley rat pituitary gland assessed as change in 0.3 ng/mL LH-RH-induced follicle-stimulating hormone release in medium at 0.1 ug/ml preincubated for 2 hrs followed by LH-RH addition at 5th and 6th hr 5 mins post drug addition and measured every hour for 4 hrs by RIA relative to vehicle-treated control. In a few lines: (§1)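 Two pituitaries from 20-day-old female Sprague-Dawley rats per 1 mL lactated Ringer's, incubated 6 h at 37 °C with shaking, medium collected and replaced hourly for LH/FSH RIA. Analogue added at I3, I4, I5 and I6; LH-RH added 5 min after the peptide at I5 and I6. Results given as Δ ng/mL against LH-LER-1240-2 and NIH-FSH-S1-based standards, with SEM and p.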

The target in assay [2] is T1, Gonadotropin-releasing hormone receptor (Rattus norvegicus). The assay can be described thus: Antagonist activity at LH-RH receptor in Sprague-Dawley rat pituitary gland assessed as change in 0.3 ng/mL LH-RH-induced follicle-stimulating hormone release in medium at 10 ug/ml preincubated for 2 hrs followed by LH-RH addition at 5th and 6th hr 5 mins post drug addition and measured every hour for 4 hrs by RIA relative to vehicle-treated control. The essentials: as §1

For assay [3] the target is unchanged. The assay can be described thus: Antagonist activity at LH-RH receptor in Sprague-Dawley rat pituitary gland assessed as change in 0.3 ng/mL LH-RH-induced luteinizing hormone release in medium at 1 ug/ml preincubated for 2 hrs followed by LH-RH addition at 5th and 6th hr 5 mins post drug addition and measured every hour for 4 hrs by RIA relative to vehicle-treated control. In a few lines: as §1

For assay [4] the target is unchanged. The assay can be described thus: Antagonist activity at LH-RH receptor in Sprague-Dawley rat pituitary gland assessed as change in 0.3 ng/mL LH-RH-induced follicle-stimulating hormone release in medium at 1 ug/ml preincubated for 2 hrs followed by LH-RH addition at 5th and 6th hr 5 mins post drug addition and measured every hour for 4 hrs by RIA relative to vehicle-treated control. In a few lines:
as §1

Assay [5] has the same target. The assay can be described thus: Antagonist activity at LH-RH receptor in Sprague-Dawley rat pituitary gland assessed as change in 0.3 ng/mL LH-RH-induced luteinizing hormone release in medium at 10 ug/ml preincubated for 2 hrs followed by LH-RH addition at 5th and 6th hr 5 mins post drug addition and measured every hour for 4 hrs by RIA relative to vehicle-treated control. The essentials:
as §1

The target is the same in assay [6]. The assay can be described thus: Antagonist activity at LH-RH receptor in Sprague-Dawley rat pituitary gland assessed as change in 0.3 ng/mL LH-RH-induced luteinizing hormone release in medium at 0.1 ug/ml preincubated for 2 hrs followed by LH-RH addition at 5th and 6th hr 5 mins post drug addition and measured every hour for 4 hrs by RIA relative to vehicle-treated control. The essentials:
as §1

The target is the same in assay [7]. The assay can be described thus: Antagonist activity at LH-RH receptor in Sprague-Dawley rat pituitary gland assessed as change in 0.3 ng/mL LH-RH-induced luteinizing hormone release in medium at 100 ug/ml preincubated for 2 hrs followed by LH-RH addition at 5th and 6th hr 5 mins post drug addition and measured every hour for 4 hrs by RIA relative to vehicle-treated control. In a few lines: as §1

Assay [8] has the same target. The assay can be described thus: Antagonist activity at LH-RH receptor in Sprague-Dawley rat pituitary gland assessed as change in 0.3 ng/mL LH-RH-induced follicle-stimulating hormone release in medium at 100 ug/ml preincubated for 2 hrs followed by LH-RH addition at 5th and 6th hr 5 mins post drug addition and measured every hour for 4 hrs by RIA relative to vehicle-treated control. The essentials:
as §1

Assay [9] shares this target. The assay can be described thus: Agonist activity at LH-RH receptor in Sprague-Dawley rat pituitary gland assessed as change in luteinizing hormone release in medium at 100 ug/ml incubated for 4 hrs measured every hour for 4 hrs by RIA relative to vehicle-treated control. The essentials: (§2)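 Pituitaries from 20-day-old female Sprague-Dawley rats, two per 1 mL lactated Ringer's, incubated 6 h total at 37 °C with shaking. Medium removed hourly for LH and FSH RIA and replaced with fresh medium. Analogue alone added at I3–I6. Values expressed as ng of standards LH-LER-1240-2 (0.60 NIH-LH-S1 unit/mg) and FSH 2.1 × NIH-FSH-S1 units/mg; change versus control with SEM and p.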

Assay [10] shares this target. Nature of the assay: Agonist activity at LH-RH receptor in Sprague-Dawley rat pituitary gland assessed as change in follicle-stimulating hormone release in medium at 100 ug/ml incubated for 4 hrs measured every hour for 4 hrs by RIA relative to vehicle-treated control. In a few lines: as §2
Assay [11] shares this target. Nature of the assay: Antagonist activity at LH-RH receptor in Sprague-Dawley rat pituitary gland assessed as change in 0.6 ng/mL LH-RH-induced follicle-stimulating hormone release in medium at 0.1 ug/ml preincubated for 2 hrs followed by LH-RH addition at 5th and 6th hr 5 mins post drug addition and measured every hour for 4 hrs by RIA relative to vehicle-treated control. In a few lines:
as §1

Assay [12] shares this target. The assay can be described thus: Antagonist activity at LH-RH receptor in Sprague-Dawley rat pituitary gland assessed as change in 0.6 ng/mL LH-RH-induced follicle-stimulating hormone release in medium at 10 ug/ml preincubated for 2 hrs followed by LH-RH addition at 5th and 6th hr 5 mins post drug addition and measured every hour for 4 hrs by RIA relative to vehicle-treated control. In a few lines:
as §1

For assay [13] the target is unchanged. The assay can be described thus: Antagonist activity at LH-RH receptor in Sprague-Dawley rat pituitary gland assessed as change in 0.6 ng/mL LH-RH-induced luteinizing hormone release in medium at 10 ug/ml preincubated for 2 hrs followed by LH-RH addition at 5th and 6th hr 5 mins post drug addition and measured every hour for 4 hrs by RIA relative to vehicle-treated control. In a few lines:
as §1

Assay [14] has the same target. Nature of the assay: Antagonist activity at LH-RH receptor in Sprague-Dawley rat pituitary gland assessed as change in 0.6 ng/mL LH-RH-induced luteinizing hormone release in medium at 1 ug/ml preincubated for 2 hrs followed by LH-RH addition at 5th and 6th hr 5 mins post drug addition and measured every hour for 4 hrs by RIA relative to vehicle-treated control. In a few lines: as §1

For assay [15] the target is unchanged. Nature of the assay: Antagonist activity at LH-RH receptor in Sprague-Dawley rat pituitary gland assessed as change in 0.6 ng/mL LH-RH-induced luteinizing hormone release in medium at 0.1 ug/ml preincubated for 2 hrs followed by LH-RH addition at 5th and 6th hr 5 mins post drug addition and measured every hour for 4 hrs by RIA relative to vehicle-treated control. The essentials: as §1

Assay [16] shares this target. The assay can be described thus: Antagonist activity at LH-RH receptor in Sprague-Dawley rat pituitary gland assessed as change in 0.6 ng/mL LH-RH-induced follicle-stimulating hormone release in medium at 1 ug/ml preincubated for 2 hrs followed by LH-RH addition at 5th and 6th hr 5 mins post drug addition and measured every hour for 4 hrs by RIA relative to vehicle-treated control. The essentials:
as §1

Assay [17] shares this target. Nature of the assay: Agonist activity at LH-RH receptor in Sprague-Dawley rat pituitary gland assessed as change in luteinizing hormone release in medium at 10 ug/ml incubated for 4 hrs measured every hour for 4 hrs by RIA relative to vehicle-treated control. In a few lines: as §2
Assay [18] shares this target. Nature of the assay: Agonist activity at LH-RH receptor in Sprague-Dawley rat pituitary gland assessed as change in follicle-stimulating hormone release in medium at 10 ug/ml incubated for 4 hrs measured every hour for 4 hrs by RIA relative to vehicle-treated control. The essentials:
as §2

Take `CCC[C@H](NC(=O)[C@H](CC(C)C)NC(=O)[C@@H]1CCC(=O)N1)C(=O)N[C@@H](CO)C(=O)N[C@@H](Cc1ccc(O)cc1)C(=O)N[C@H](C)C(=O)N[C@@H](CC(C)C)C(=O)N[C@@H](CCCNC(=N)N)C(=O)N1CCC[C@H]1C(=O)NCC`: the Activity was found to be 5120 ng/mL in assay [1]; 2000 ng/mL in assay [2]; 93 ng/mL in assay [3]; 3900 ng/mL in [4]; 45 ng/mL in [5]; 213 ng/mL in assay [6].

Consider `CCNC(=O)[C@@H]1CCCN1C(=O)[C@H](CCCNC(=N)N)NC(=O)[C@H](CC(C)C)NC(=O)[C@@H](C)NC(=O)[C@H](Cc1ccc(O)cc1)NC(=O)[C@H](CO)NC(=O)[C@H](CC)NC(=O)[C@H](CC(C)C)NC(=O)[C@@H]1CCC(=O)N1`, for which the Activity in assay [2] was 3480 ng/mL; in assay [7] it was 45 ng/mL; in [8], 1780 ng/mL; in [5], 150 ng/mL; in assay [9] it was 1 ng/mL; in assay [10] it was 866 ng/mL.

For the molecule `CCNC(=O)[C@@H]1CCCN1C(=O)[C@H](CCCNC(=N)N)NC(=O)[C@H](CC(C)C)NC(=O)[C@@H](C)NC(=O)[C@H](Cc1ccc(O)cc1)NC(=O)[C@H](CO)NC(=O)[C@H](CC(C)C)NC(=O)[C@H](CC(C)C)NC(=O)[C@@H]1CCC(=O)N1`, the Activity in assay [1] was 5110 ng/mL; in assay [2], 1460 ng/mL; in assay [3] it was 60 ng/mL; in [4], 3980 ng/mL; in assay [5], 45 ng/mL; in assay [9], 73 ng/mL. Further, the Activity is 712 ng/mL in assay [10] and 166 ng/mL in [6].

Consider `CCC[C@H](NC(=O)[C@H](Cc1ccccc1)NC(=O)[C@@H]1CCC(=O)N1)C(=O)N[C@@H](CO)C(=O)N[C@@H](Cc1ccc(O)cc1)C(=O)N[C@H](C)C(=O)N[C@@H](CC(C)C)C(=O)N[C@@H](CCCNC(=N)N)C(=O)N1CCC[C@H]1C(=O)NCC`, for which the Activity in assay [11] was 3980 ng/mL; in assay [12] it was -883 ng/mL; in assay [13], -7 ng/mL; in [14], 32 ng/mL; in assay [15], 221 ng/mL; in [9] it was -66 ng/mL. Besides, the Activity in assay [16] was 2700 ng/mL; in assay [10], -204 ng/mL.

Turning to `CCCC[C@H](NC(=O)[C@H](CC(C)C)NC(=O)[C@@H]1CCC(=O)N1)C(=O)N[C@@H](CO)C(=O)N[C@@H](Cc1ccc(O)cc1)C(=O)N[C@H](C)C(=O)N[C@@H](CC(C)C)C(=O)N[C@@H](CCCNC(=N)N)C(=O)N1CCC[C@H]1C(=O)NCC`, the Activity in assay [2] was 1630 ng/mL; in assay [3] it was 70 ng/mL; in assay [7], 12 ng/mL; in assay [4], 2240 ng/mL; in assay [8], -516 ng/mL; in assay [5], 28 ng/mL. The values for the Activity in assay [9] and in assay [10] were 13 ng/mL and -282 ng/mL, respectively.

Take `CCNC(=O)[C@@H]1CCCN1C(=O)[C@H](CCCNC(=N)N)NC(=O)[C@H](CC(C)C)NC(=O)[C@@H](C)NC(=O)[C@H](Cc1ccc(O)cc1)NC(=O)[C@H](CO)NC(=O)[C@H](CC(C)C)NC(=O)[C@@H](NC(=O)[C@@H]1CCC(=O)N1)[C@@H](C)CC`: the Activity is 1760 ng/mL in [2]; 186 ng/mL in assay [3]; 3330 ng/mL in [4]; -53 ng/mL in assay [5]; 61 ng/mL in [9]; -227 ng/mL in [10].

Regarding `CCNC(=O)[C@@H]1CCCN1C(=O)[C@H](CCCNC(=N)N)NC(=O)[C@H](CC(C)C)NC(=O)[C@@H](C)NC(=O)[C@H](Cc1ccc(O)cc1)NC(=O)[C@H](CO)NC(=O)CNC(=O)[C@H](CC(C)C)NC(=O)[C@@H]1CCC(=O)N1`, the Activity in assay [7] is 169 ng/mL; in [8] it was 3310 ng/mL; in [9] it was -6 ng/mL; in [10], -782 ng/mL.

With `CCNC(=O)[C@@H]1CCCN1C(=O)[C@H](CCCNC(=N)N)NC(=O)[C@H](CC(C)C)NC(=O)[C@@H](C)NC(=O)[C@H](Cc1ccc(O)cc1)NC(=O)[C@H](CO)NC(=O)[C@H](CC(C)C)NC(=O)[C@H](Cc1ccccc1)NC(=O)[C@@H]1CCC(=O)N1`, the Activity turned out to be 3120 ng/mL in assay [1]; 549 ng/mL in assay [2]; 77 ng/mL in assay [3]; 1560 ng/mL in assay [4]; 47 ng/mL in [5]; 59 ng/mL in [9]. The Activity amounted to 1380 ng/mL in [10] and 130 ng/mL in assay [6].

Consider `CCNC(=O)[C@@H]1CCCN1C(=O)[C@H](CCCNC(=N)N)NC(=O)[C@H](CC(C)C)NC(=O)[C@@H](C)NC(=O)[C@H](Cc1ccc(O)cc1)NC(=O)[C@H](CO)NC(=O)[C@H](CC(C)C)NC(=O)[C@@H](NC(=O)[C@@H]1CCC(=O)N1)C(C)C`, for which the Activity came to 1640 ng/mL in assay [2]; 272 ng/mL in [3]; 4320 ng/mL in [4]; 8 ng/mL in assay [17]; 490 ng/mL in [18]; 63 ng/mL in assay [5].
